# Results from ChEMBL document CHEMBL1126856, “Azulenic retinoids: novel nonbenzenoid aromatic retinoids with anticancer activity” (1993).
# Where “and” joins values, the source holds several entries; their conditions need not be identical. Equal values may be shown once.
# Assays:
# Assay type in all cases: functional, Mus musculus
# C3H 10T1/2 [1] = test: Inhibition of neoplastic transformation at a concentration of 10e-6 M
# Summary of the method: (§1)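 C3H10T1/2 cells given 3-MCA (3 μg/mL) for 24 h, then 7 days later continuous retinoid in acetone (final 0.5%), renewed at each weekly medium change, for 4 weeks. Cultures were fixed, stained and scored for type II and III transformed foci; result as foci/dish and % of MCA-treated control. 12 dishes per group.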
# C3H 10T1/2 [2] = test: Inhibition of neoplastic transformation at a concentration of 10e-8 M; parameters: scale not given: the % may be the effect or the level left; summary of the method: as §1
# C3H 10T1/2 [3] = test: Tested for toxicity against C3H10T1/2 cell line of murine embryo fibroblasts at 10e-6 M
# Summary of the method: (§2)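 C3H10T1/2 cells plated at clonal density and exposed to retinoid in acetone (0.5%) for 7 days. Plating efficiency was normalized to the MCA-treated (1 day) control plating efficiency.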
# C3H 10T1/2 [4] = test: Tested for toxicity against C3H10T1/2 cell line of murine embryo fibroblasts at 10e-8 M; summary of the method: as §2
# C3H 10T1/2 [5] = test: The compound was tested for inhibition of neoplastic transformation, at a concentration of 10e-10 M; parameters: scale not given: the % may be the effect or the level left; summary of the method: as §1
# C3H 10T1/2 [6] = test: Toxicity against C3H10T1/2 cell line of murine embryo fibroblasts at 10e-10 M; summary of the method: as §2
# C3H 10T1/2 [7] = test: Inhibition of neoplastic transformation was measured by measuring the transformed foci per dish at 10e-6 M; summary of the method: as §1
# C3H 10T1/2 [8] = test: Tested for inhibition of neoplastic transformation by measuring the transformed foci per dish at 10e-10 M; summary of the method: as §1
# C3H 10T1/2 [9] = test: Tested for inhibition of neoplastic transformation by measuring the transformed foci per dish at 10e-8 M; summary of the method: as §1
# C3H 10T1/2 [10] = test: Tested for anticancer activity by measuring the number of communicating cells using gap junctional communication assay at 10e-6 M (P>0.05)
# C3H 10T1/2 [11] = test: Tested for anticancer activity by measuring the number of communicating cells using gap junctional communication assay at 10e-6 M (P>0.001)
# C3H 10T1/2 [12] = test: Tested for anticancer activity by measuring the number of communicating cells using gap junctional communication assay at 10e-6 M
# C3H 10T1/2 [13] = test: Tested for anticancer activity by measuring the number of communicating cells using gap junctional communication assay at 10e-6 M (P>0.01)
# C3H 10T1/2 [14] = test: The compound was tested for inhibition of Neoplastic transformation, at a concentration of 10e-10 M; parameters: scale not given: the % may be the effect or the level left; summary of the method: as §1
# C3H 10T1/2 [15] = test: Tested for anticancer activity by measuring the number of communicating cells using gap junctional communication assay at 10*e-6 M (P>0.001)
# C3H 10T1/2 [16] = test: Inhibition of Neoplastic transformation at a concentration of 10*e-6 M; parameters: scale not given: the % may be the effect or the level left; summary of the method: as §1
# C3H 10T1/2 [17] = test: Inhibition of Neoplastic transformation at a concentration of 10*e-8 M; parameters: scale not given: the % may be the effect or the level left; summary of the method: as §1
# C3H 10T1/2 [18] = test: Tested for toxicity against C3H10T1/2 cell line of murine embryo fibroblasts at 10 e-6 M; summary of the method: as §2
# C3H 10T1/2 [19] = test: Tested for toxicity against C3H10T1/2 cell line of murine embryo fibroblasts at 10*e-8 M; summary of the method: as §2
# C3H 10T1/2 [20] = test: The compound was tested for inhibition of Neoplastic transformation, at a concentration of 10*e-10 M; parameters: scale not given: the % may be the effect or the level left; summary of the method: as §1
# C3H 10T1/2 [21] = test: Toxicity against C3H10T1/2 cell line of murine embryo fibroblasts at 10*e-10 M; summary of the method: as §2
# C3H 10T1/2 [22] = test: Inhibition of neoplastic transformation was measured by measuring the transformed foci per dish at 10 e-6 M; summary of the method: as §1
# C3H 10T1/2 [23] = test: Tested for inhibition of neoplastic transformation by measuring the transformed foci per dish at 10*e-10 M; summary of the method: as §1
# C3H 10T1/2 [24] = test: Tested for inhibition of neoplastic transformation by measuring the transformed foci per dish at 10*e-8 M; summary of the method: as §1
Compound,"Transformed foci, % of MCA-treated control (C3H 10T1/2 [1])",Control (C3H 10T1/2 [2]),Control (C3H 10T1/2 [3]),Control (C3H 10T1/2 [4]),Control (C3H 10T1/2 [5]),Control (C3H 10T1/2 [6]),Foci/dish (C3H 10T1/2 [7]),Foci/dish (C3H 10T1/2 [8]),Foci/dish (C3H 10T1/2 [9]),other results
Cc1cc(/C=C/C=C/C(=C\C(=O)O)C(F)(F)F)c2c(C)ccc(C(C)C)cc1-2,88%,88%,178%,156%,88%,98%,0.58,0.58,0.58,Communicating cells (C3H 10T1/2 [10]): 5.6
O=C(O)c1ccc(/C=C/c2ccc3cccccc2-3)cc1,12%,50%,67%,147%,50%,129%,0.08,0.33,0.33,Communicating cells (C3H 10T1/2 [11]): 7.4
Cc1ccc2c(/C=C/c3ccc(C(=O)O)cc3)ccc(C(C)C)cc1-2,0%,24%,66%,75%,24%,75%,0,0.16,0.16,Communicating cells (C3H 10T1/2 [11]): 9.5
Cc1cc(/C=C/c2ccc(CO)cc2)c2c(C)ccc(C(C)C)cc1-2,104%,110%,84%,138%,95%,129%,1.09,1,1.16,Communicating cells (C3H 10T1/2 [12]): 4.9
CC(/C=C/C=C/c1ccc2cccccc1-2)=C(/F)C(=O)O,12%,12%,78%,120%,88%,113%,0.08,0.58,0.08,Communicating cells (C3H 10T1/2 [13]): 8.8
Cc1cc(/C=C/c2ccc(C(=O)O)cc2)c2c(C)ccc(C(C)C)cc1-2,0%,40%,67%,94%,146%,119%,0,1.54,0.42,Communicating cells (C3H 10T1/2 [11]): 18.3
CC(/C=C/C=C/c1cc(C)c2cc(C(C)C)ccc(C)c1-2)=C\C=O,119%,95%,125%,129%,110%,115%,1.25,1.16,1,Communicating cells (C3H 10T1/2 [12]): 5.7
C/C(=C\c1ccc(C(=O)O)cc1)c1ccc2c(c1)C(C)(C)CCC2(C)C,0%,0%,80% and 85%,83% and 91%,0%,95% and 96%,0,0,0,Communicating cells (C3H 10T1/2 [11]): 21.2; Control (C3H 10T1/2 [14]): 0%; Communicating cells (C3H 10T1/2 [15]): 18.5
Cc1cc(/C=C/C=C/c2ccc(C(=O)O)cc2)c2c(C)ccc(C(C)C)cc1-2,75%,50%,98%,94%,50%,89%,0.5,0.33,0.33,Communicating cells (C3H 10T1/2 [12]): 2.9
Cc1ccc(C(C)C)cc2c(C)c(/C=C/c3ccc(C(=O)O)cc3)cc1-2,24%,24%,84%,129%,24%,96%,0.16,0.16,0.16,Communicating cells (C3H 10T1/2 [13]): 7.2
CC(/C=C/C=C/c1cc(C)c2cc(C(C)C)ccc(C)c1-2)=C\C(=O)O,,,,,,,,,,Control (C3H 10T1/2 [16]): 76%; Control (C3H 10T1/2 [17]): 120%; Control (C3H 10T1/2 [18]): 89.1%; Control (C3H 10T1/2 [19]): 120%; Control (C3H 10T1/2 [20]): 103%; Control (C3H 10T1/2 [21]): 116%; Foci/dish (C3H 10T1/2 [22]): 0.8; Foci/dish (C3H 10T1/2 [23]): 1.08; Foci/dish (C3H 10T1/2 [24]): 1.27; Communicating cells (C3H 10T1/2 [15]): 9.1
Cc1cc(/C=C/c2ccc(C=O)cc2)c2c(C)ccc(C(C)C)cc1-2,87%,166%,58%,174%,143%,142%,0.91,1.5,1.75,Communicating cells (C3H 10T1/2 [13]): 8.7
CC(/C=C/C=C/c1cc(C)c2cc(C(C)C)ccc(C)c1-2)=C\CO,112%,142%,89%,120%,142%,125%,1.18,1.5,1.5,Communicating cells (C3H 10T1/2 [10]): 8.8
CC(/C=C/c1cc(C)c2cc(C(C)C)ccc(C)c1-2)=C\C=C\C(C)=C\C(=O)O,75%,61%,178%,151%,61%,94%,0.5,0.4,0.4,Communicating cells (C3H 10T1/2 [12]): 1.55
